Screens from PubChem.
Apaf-1 inh = human Apaf-1 inhibition; O14727; reconstituted apoptosome caspase-3 activity, DEVD-Rh110 fluorescence; inhibition, % at 20 µM; 330,000 tested, 0.71% active; active means inhibition of at least 40% at 20 µM;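 further: plate controls were DMSO wells for no effect and DEVD-CHO caspase inhibitor wells for full effect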
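System: reconstituted apoptosome with Apaf-1, cytochrome c, caspase-9, procaspase-3, dATP; Signal: Rh110 fluorescence intensity; Schedule: 30 min compound preincubation, 50 min activation, room temperature; Reagent: cytochrome c trigger plus (Z-DEVD)2-Rh110 caspase-3 substrate.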
SENP7 inh = blocks the human protease SENP7. Q9BQF6. recombinant SENP7, Z-RLRGG-aminoluciferin luminescence, 40 min. inhibition, % at 5 µM. 330,000 tested, 1.5% active. AID 434973;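 active means inhibition above about 50% at the single test dose, limit read from the data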;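 further: plate controls were DMSO with enzyme for no effect and no enzyme buffer wells for full effect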
SENP8 block-1 = blocks the human protease SENP8. inhibition, % at 10 µM. AID 2540. 330,000 tested, 1.2% active. purified SENP8, Z-RLRGG-aminoluciferin cleavage, luminescence. Q96LD8; in the data active means inhibition above about 50%
UBC13 polyUb = inhibitors of human UBC13 polyubiquitin chain formation; 330,000 tested, 0.47% active; P61088; inhibition, % at 20 µM; TR-FRET; in the data active means inhibition above about 45%, passing the limit was not always enough
Target sequence (P61088 whole entry, looked up): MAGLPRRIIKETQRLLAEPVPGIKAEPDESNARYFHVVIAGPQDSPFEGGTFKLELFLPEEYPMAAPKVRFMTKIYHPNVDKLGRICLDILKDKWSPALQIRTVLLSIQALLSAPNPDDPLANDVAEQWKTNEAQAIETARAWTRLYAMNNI
SENP8 block-2 = inhibitors of human SENP8 protease; AID 602440; Q96LD8; 360,000 tested, 0.64% active; inhibition, % at 20 µM; recombinant SENP8, Nedd8 substrate fluorescence; in the data active means inhibition mostly above about 40%, no sharp cut-off; inactive means mostly below about 27%
SENP6 inh = blocks the human protease SENP6. Recombinant SENP6 catalytic domain, aminoluciferin luminescence. 330,000 tested, 1.8% active. Q9GZR1. AID 2599. inhibition, % at 10 µM;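 active means inhibition above about 50% at the single tested dose, limit read from the data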;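 further: plate controls were DMSO wells with enzyme for no effect and DMSO wells lacking enzyme for full effect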
Target sequence (Q9GZR1 628-1112 limits assumed): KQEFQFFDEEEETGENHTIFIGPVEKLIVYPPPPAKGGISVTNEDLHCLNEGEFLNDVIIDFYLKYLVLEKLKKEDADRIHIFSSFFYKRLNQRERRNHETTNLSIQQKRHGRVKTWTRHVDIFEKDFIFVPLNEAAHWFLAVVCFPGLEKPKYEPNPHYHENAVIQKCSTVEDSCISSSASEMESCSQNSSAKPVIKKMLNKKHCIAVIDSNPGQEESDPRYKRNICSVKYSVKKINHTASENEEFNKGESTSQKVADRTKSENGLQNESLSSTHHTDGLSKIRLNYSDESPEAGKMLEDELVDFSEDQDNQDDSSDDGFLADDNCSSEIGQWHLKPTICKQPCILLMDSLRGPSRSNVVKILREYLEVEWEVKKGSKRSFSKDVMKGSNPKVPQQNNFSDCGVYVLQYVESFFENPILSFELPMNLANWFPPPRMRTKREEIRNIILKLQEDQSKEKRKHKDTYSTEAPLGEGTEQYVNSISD
Casp3 UBC13 ctr = counter-screen for UBC13 inhibitors: human caspase-3 inhibition. shares compounds with UBC13 polyUb. AID 488856. 1,400 tested, 4% active. Recombinant caspase-3, Caspase-Glo 3/7 luminescence, 60 min. inhibition, % at 20 µM;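 active means mean inhibition across replicates above about 26%, limit read from the data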;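 further: plate controls were DMSO with caspase-3 for no effect and DMSO wells lacking enzyme for full effect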
UBC13 conf = confirmation of human UBC13 polyubiquitin inhibitors; shares compounds with UBC13 polyUb; UBC13 polyubiquitination, TR-FRET, biochemical; inhibition, % at 10 µM; 1,400 tested, 68% active; AID 488859; in the data active means inhibition above about 45%
* hit, by the source's call. Most compounds without a hit are left out; they make up all but 3% or so of the library.

What do the screens show for `CCCCCCCNC(=O)C1(CC2CC(c3cccc(Br)c3)=NO2)CCN(C(=O)CCCCCBr)CC1` (centres undefined)?
Apaf-1 inh: 25; SENP7 inh: -13; SENP8 block-1: -8; UBC13 polyUb: 45*; SENP8 block-2: 18; SENP6 inh: -9; Casp3 UBC13 ctr: -1; UBC13 conf: 13

What do the screens show for `CCC(C)(C)NC(=O)CCCSc1nc2ccccc2[nH]1`?
Apaf-1 inh: -14; SENP7 inh: -2; SENP8 block-1: 2; UBC13 polyUb: 2; SENP8 block-2: 16; SENP6 inh: 14

What do the screens show for `C=CCn1c(=O)c(C(=O)Nc2ccccc2S(N)(=O)=O)c(O)c2ccccc21`?
Apaf-1 inh: 8; SENP7 inh: 1; SENP8 block-1: -3; UBC13 polyUb: 46*; SENP8 block-2: -119; SENP6 inh: -8; Casp3 UBC13 ctr: 2; UBC13 conf: 10

Results for COc1ccc(/C=C/c2nc(-c3ccccc3O)n(-c3ccccc3)n2)cc1 ?
Apaf-1 inh: 5; SENP7 inh: 9; SENP8 block-1: -6; UBC13 polyUb: 23; SENP8 block-2: -28; SENP6 inh: -7

How did CCOc1ccc(NC(=O)N(O)C2(C#N)CCCCC2)cc1 do in these assays?
SENP8 block-2: 33

Results for Cc1ccc(-c2ccc(/C=N/NC(=S)Nc3ccccc3)o2)cc1[N+](=O)[O-] ?
Apaf-1 inh: -18; SENP7 inh: 4; SENP8 block-1: 0; UBC13 polyUb: -11; SENP8 block-2: 23; SENP6 inh: 20

Results for Cc1ccc(SCC(=O)NCCc2ccc(F)cc2)cc1 ?
Apaf-1 inh: 1; SENP7 inh: -3; SENP8 block-1: -6; UBC13 polyUb: 5; SENP8 block-2: 11; SENP6 inh: -3

What do the screens show for `O=C1CCC(=O)N1c1ccc(CSc2nc3ccccc3[nH]2)cc1`?
Apaf-1 inh: -1; SENP7 inh: -5; SENP8 block-1: -20; UBC13 polyUb: -4; SENP8 block-2: 11; SENP6 inh: -4

How did O=C(CSc1nnnn1-c1ccccc1)N1CCc2ccccc2C1 do in these assays?
Apaf-1 inh: 16; SENP7 inh: 5; SENP8 block-1: 5; UBC13 polyUb: 4; SENP8 block-2: 26; SENP6 inh: 8

How did Cc1ccc(CN2CCSc3ccc(C(=O)NC4CCN(Cc5ccccc5)CC4)cc32)cc1 do in these assays?
Apaf-1 inh: -3; SENP7 inh: 6; SENP8 block-1: 6; UBC13 polyUb: 62*; SENP8 block-2: -381; SENP6 inh: 14; Casp3 UBC13 ctr: 2; UBC13 conf: inconclusive

How did Cc1ccc(OCC(=O)Nc2ccc(NC(=O)c3ccccc3)cc2)cc1C do in these assays?
Apaf-1 inh: -6; SENP7 inh: -1; SENP8 block-1: -8; UBC13 polyUb: -11; SENP8 block-2: 11; SENP6 inh: -16

What do the screens show for `CC(C)Cn1cc(C(=O)NC2CCN(Cc3ccccc3)CC2)c2c3ccccc3n(C)c2c1=O`?
Apaf-1 inh: 19; SENP7 inh: -5; SENP8 block-1: 1; UBC13 polyUb: 68*; SENP6 inh: -2; Casp3 UBC13 ctr: -2; UBC13 conf: 45

Results for CCC(OCC(O)CN1CCN(CCN2C(=O)c3cccc4cccc(c34)C2=O)CC1)c1ccccc1 (centres undefined) ?
Apaf-1 inh: 7; SENP7 inh: -5; SENP8 block-1: -14; UBC13 polyUb: 82*; SENP8 block-2: -10; SENP6 inh: -16; Casp3 UBC13 ctr: 4; UBC13 conf: 97*

How did O=C(Nc1cccc(O)c1)c1cccc(C(=O)Nc2cccc(O)c2)c1 do in these assays?
Apaf-1 inh: -10; SENP7 inh: 9; SENP8 block-1: -8; UBC13 polyUb: 9; SENP8 block-2: 9; SENP6 inh: 4

Results for Cc1ccc(NC(=O)C(C)SCc2ccccc2)cc1 (centres undefined) ?
Apaf-1 inh: -6; SENP7 inh: -3; SENP8 block-1: 6; UBC13 polyUb: 6; SENP8 block-2: 13; SENP6 inh: -6

Results for O=C(CSc1ccccn1)c1ccc(F)cc1 ?
Apaf-1 inh: -20; SENP7 inh: 4; SENP8 block-1: 6; UBC13 polyUb: -2; SENP8 block-2: 1; SENP6 inh: 23

How did Oc1cccc(/C=N/Nc2ccc(Cl)nn2)c1 do in these assays?
Apaf-1 inh: 7; SENP7 inh: -8; SENP8 block-1: -20; UBC13 polyUb: -8; SENP8 block-2: -2; SENP6 inh: -14

How did NCCCNCCCCNCCCN do in these assays?
Apaf-1 inh: 29; SENP7 inh: 6; SENP8 block-1: 1; UBC13 polyUb: 93*; SENP8 block-2: 12; SENP6 inh: 1; Casp3 UBC13 ctr: -3; UBC13 conf: 73*

What do the screens show for `O=C(OCCOc1cccc(Cl)c1)C1CCN(S(=O)(=O)c2ccccc2)CC1`?
Apaf-1 inh: 25; SENP7 inh: 0; SENP8 block-1: -3; UBC13 polyUb: -6; SENP8 block-2: 8; SENP6 inh: 4

What do the screens show for `O=C(CCNC(=O)c1ccccc1Cl)Nc1nc2ccccc2s1`?
Apaf-1 inh: -4; SENP7 inh: 2; SENP8 block-1: -5; UBC13 polyUb: 80*; SENP8 block-2: 10; SENP6 inh: -5; Casp3 UBC13 ctr: 2; UBC13 conf: 101*

How did CCOC(=O)N1CCN(C(=O)c2ccc3c(c2)N(Cc2ccccc2)CCS3)CC1 do in these assays?
Apaf-1 inh: 22; SENP7 inh: 6; SENP8 block-1: -11; UBC13 polyUb: 46*; SENP8 block-2: -481; SENP6 inh: -10; Casp3 UBC13 ctr: -2; UBC13 conf: 44

How did Cc1cc(SCC(=O)NC(=O)c2cccn2C)nc2ccccc12 do in these assays?
Apaf-1 inh: -30; SENP7 inh: -4; SENP8 block-1: -6; UBC13 polyUb: 56*; SENP8 block-2: -18; SENP6 inh: -26; Casp3 UBC13 ctr: -2; UBC13 conf: 68*

What do the screens show for `O=C1CCC(C(=O)N2CCC(CO)(Cc3ccc(Cl)cc3)CC2)=NN1`?
Apaf-1 inh: -1; SENP7 inh: -6; SENP8 block-1: -3; UBC13 polyUb: -4; SENP8 block-2: 5; SENP6 inh: -22

How did CCNC(C(=O)c1c[nH]c2c(CC)cccc12)c1ccccc1 (centres undefined) do in these assays?
Apaf-1 inh: 0; SENP7 inh: -2; SENP8 block-1: 10; UBC13 polyUb: 50*; SENP8 block-2: -8; SENP6 inh: -3; Casp3 UBC13 ctr: -1; UBC13 conf: 64*
